What all share (format): ADME
The target of data set [1] is T1, UDP-glucuronosyltransferase 1A9 (Homo sapiens, UniProt O60656).
T1 sequence (O60656 whole entry): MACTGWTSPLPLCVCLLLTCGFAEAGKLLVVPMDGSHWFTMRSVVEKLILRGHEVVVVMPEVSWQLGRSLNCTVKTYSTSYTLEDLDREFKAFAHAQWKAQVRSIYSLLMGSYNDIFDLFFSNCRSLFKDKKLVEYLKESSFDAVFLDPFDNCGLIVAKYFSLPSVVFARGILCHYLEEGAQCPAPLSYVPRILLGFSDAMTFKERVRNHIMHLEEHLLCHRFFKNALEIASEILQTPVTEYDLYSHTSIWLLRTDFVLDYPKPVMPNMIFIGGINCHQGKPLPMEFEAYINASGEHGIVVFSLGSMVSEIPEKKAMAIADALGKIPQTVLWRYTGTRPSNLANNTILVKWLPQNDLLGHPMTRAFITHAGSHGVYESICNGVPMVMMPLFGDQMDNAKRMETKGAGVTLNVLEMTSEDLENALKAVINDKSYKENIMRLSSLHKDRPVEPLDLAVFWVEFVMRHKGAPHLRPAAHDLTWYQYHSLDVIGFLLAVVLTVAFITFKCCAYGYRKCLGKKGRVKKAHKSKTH
Description: Activity of human recombinant UGT1A9 expressed in baculovirus-infected Sf9 cells assessed as enzyme-mediated glucuronidation per mg protein at 300 uM after 60 mins by Michaelis-Menten equation in presence of 3 mM UDP-GlcUA. The following applies: sf9, 1 h.

Data set [2] concerns the target T2, UDP-glucuronosyltransferase 1A10 (Homo sapiens, UniProt Q9HAW8).
T2 sequence (Q9HAW8 whole entry): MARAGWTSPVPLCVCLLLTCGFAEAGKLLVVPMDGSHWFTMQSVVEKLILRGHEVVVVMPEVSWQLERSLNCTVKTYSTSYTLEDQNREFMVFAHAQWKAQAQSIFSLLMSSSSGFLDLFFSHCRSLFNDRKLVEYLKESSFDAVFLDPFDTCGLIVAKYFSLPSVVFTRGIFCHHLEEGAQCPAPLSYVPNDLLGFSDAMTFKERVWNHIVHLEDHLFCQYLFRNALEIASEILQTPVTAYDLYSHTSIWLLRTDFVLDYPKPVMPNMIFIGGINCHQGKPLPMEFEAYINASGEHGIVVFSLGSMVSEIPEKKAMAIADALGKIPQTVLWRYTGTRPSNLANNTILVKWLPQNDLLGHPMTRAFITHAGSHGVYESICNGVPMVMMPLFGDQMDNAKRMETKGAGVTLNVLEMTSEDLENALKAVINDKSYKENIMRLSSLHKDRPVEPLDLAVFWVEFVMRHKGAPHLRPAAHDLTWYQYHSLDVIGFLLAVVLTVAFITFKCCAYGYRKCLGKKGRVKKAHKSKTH
Kind of data set: Drug metabolism assessed as human recombinant UGT1A10-mediated compound formation treated with C-1305 for 60 mins by ESI-MS/UV-vis spectroscopy in presence of 3 mM UDP-GlcUA. The following applies: recombinant enzyme, 1 h. The method in brief:
(§1)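 His-tagged recombinant human UGT expressed in baculovirus-infected insect cells, levels normalized by anti-His Western blot; 5 μg membrane protein incubated 60 min at 37°C in […] pH 7.4, 5 mM MgCl2, 5 mM saccharolactone, 2% DMSO, substrate 100 or 200 μM; started with UDP-GlcUA; ethanol stop, centrifuged; supernatant by reversed-phase HPLC-UV/ESI-MS; glucuronide confirmed by β-glucuronidase hydrolysis; triplicate.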

The target in data set [3] is T3, UDP-glucuronosyltransferase 1A7 (Homo sapiens, UniProt Q9HAW7).
T3 sequence (Q9HAW7 whole entry): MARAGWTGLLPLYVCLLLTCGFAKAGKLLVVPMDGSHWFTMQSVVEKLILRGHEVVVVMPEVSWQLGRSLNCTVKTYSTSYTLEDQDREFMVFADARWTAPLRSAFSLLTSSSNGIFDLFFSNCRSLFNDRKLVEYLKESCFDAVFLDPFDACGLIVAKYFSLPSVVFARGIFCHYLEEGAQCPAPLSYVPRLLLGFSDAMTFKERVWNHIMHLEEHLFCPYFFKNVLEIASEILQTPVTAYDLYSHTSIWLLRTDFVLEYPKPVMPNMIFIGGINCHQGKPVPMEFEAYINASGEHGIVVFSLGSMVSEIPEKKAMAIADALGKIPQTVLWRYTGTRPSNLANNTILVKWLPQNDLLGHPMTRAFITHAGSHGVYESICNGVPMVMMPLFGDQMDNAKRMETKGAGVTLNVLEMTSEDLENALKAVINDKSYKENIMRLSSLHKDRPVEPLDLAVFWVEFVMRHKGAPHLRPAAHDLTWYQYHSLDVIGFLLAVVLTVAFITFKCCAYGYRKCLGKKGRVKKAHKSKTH
Kind of data set: Drug metabolism assessed as human recombinant UGT1A7-mediated compound formation treated with C-1305 for 60 mins by ESI-MS/UV-vis spectroscopy in presence of 3 mM UDP-GlcUA. The settings on record: recombinant enzyme, 1 h. An outline of the steps: as §1

Data set [4] has as its target T1, UDP-glucuronosyltransferase 1A9. Kind of data set: Activity of human recombinant UGT1A9 expressed in baculovirus-infected Sf9 cells assessed as enzyme-mediated glucuronidation per mg protein at 235 uM after 60 mins by Michaelis-Menten equation in presence of 3 mM UDP-GlcUA. The settings on record: sf9, 1 h.
The target in data set [5] is T4, UDP-glucuronosyltransferase 1A1 (Homo sapiens, UniProt P22309).
T4 sequence (P22309 whole entry): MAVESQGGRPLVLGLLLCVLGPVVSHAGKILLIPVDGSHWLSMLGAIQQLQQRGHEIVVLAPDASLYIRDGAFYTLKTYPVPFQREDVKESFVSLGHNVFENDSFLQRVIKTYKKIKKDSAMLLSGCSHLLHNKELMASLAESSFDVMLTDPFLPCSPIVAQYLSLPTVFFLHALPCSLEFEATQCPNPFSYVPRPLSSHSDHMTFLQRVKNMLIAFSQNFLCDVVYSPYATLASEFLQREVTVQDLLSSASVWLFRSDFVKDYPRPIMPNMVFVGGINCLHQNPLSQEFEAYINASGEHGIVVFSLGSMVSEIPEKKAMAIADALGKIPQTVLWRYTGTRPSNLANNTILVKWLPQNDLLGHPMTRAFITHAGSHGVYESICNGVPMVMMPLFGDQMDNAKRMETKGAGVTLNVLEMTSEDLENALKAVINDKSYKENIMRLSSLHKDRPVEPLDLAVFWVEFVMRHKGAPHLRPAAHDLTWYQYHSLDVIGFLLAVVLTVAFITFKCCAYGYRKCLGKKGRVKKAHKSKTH
Kind of data set: Drug metabolism assessed as human recombinant UGT1A1-mediated compound formation treated with C-1311 for 60 mins by ESI-MS/UV-vis spectroscopy in presence of 3 mM UDP-GlcUA. The following applies: recombinant enzyme, 1 h.

Another data set concerns Liver microsome. Kind of data set: Drug metabolism in human liver microsomes assessed as metabolite formation treated with C-1311 for 60 mins by ESI-MS/UV-vis spectroscopy in presence of 3 mM UDP-GlcUA. The following applies: 1 h. The method in brief:
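Protein (5 μg UGT1A10 or microsomal) incubated with 0.2 mM substrate and 3 mM UDP-GlcUA, 60 min. HPLC on C18 at 25°C with a 15–80% methanol gradient in 0.05 M ammonium formate pH 3.4 at 1 ml/min. ESI positive-ion MS and UV/Vis spectra taken from the peaks. Glucuronide confirmed by 60 min further treatment with 1000 U E. coli β-glucuronidase.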
For orientation: Liver microsomes are a subcellular fraction often used to study metabolism.

On to `CN(C)CCCNc1ccc2nnn3c4ccc(O)cc4c(=O)c1c23`, for which the Drug metabolism in data set [1] was 0.15 nmol/min/mg; in data set [2], “metabolite_detected”; in data set [3] it was “metabolite_detected”.

On to `CCN(CC)CCNc1ccc2ncn3c4ccc(O)cc4c(=O)c1c23` [C-1311], for which the Drug metabolism is 0.14 nmol/min/mg in data set [4], “metabolite_detected” in data set [5] and “metabolite_detected” in the data set with Liver microsome.

For the origin of these results see ChEMBL document CHEMBL3526062, “Role of human UDP-glucuronosyltransferases in the biotransformation of the triazoloacridinone and imidazoacridinone antitumor agents C-1305 and C-1311: highly selective substrates for UGT1A10” (Drug Metab Dispos, 2012).
